# ChEMBL document CHEMBL1125346, “Guanidinophenyl-substituted enol lactones as selective, mechanism-based inhibitors of trypsin-like serine proteases” (J Med Chem, 1992)
# Assays:
# [1] = target: T1, Serine protease 1 (Bos taurus) (UniProt P00760); experiment: Time for which maximum percent inhibition persists was determined against trypsin (14.6 nM); assay type: functional
# T1 sequence (whole entry): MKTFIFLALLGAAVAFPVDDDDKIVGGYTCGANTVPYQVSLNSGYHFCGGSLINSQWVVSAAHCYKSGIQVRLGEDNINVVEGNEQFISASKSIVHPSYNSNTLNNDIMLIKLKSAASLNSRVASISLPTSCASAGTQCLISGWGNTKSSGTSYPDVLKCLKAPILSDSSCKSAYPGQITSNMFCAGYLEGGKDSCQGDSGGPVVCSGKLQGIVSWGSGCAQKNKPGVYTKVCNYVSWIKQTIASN
# Method in brief: (§1)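 Trypsin was incubated with excess lactone added from DMSO stock (10% final DMSO). Aliquots taken over 2 h were diluted into Z-Val-Gly-Arg-pNA (155 μM) in 0.2 M phosphate, pH 7.2, and read at 404 nm. Activity came from the absorbance slope versus a no-lactone control. Reported are minutes to maximal inhibition and minutes it persisted; ∞ means no recovery within 2 h.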
# [2] = target: Chymotrypsinogen A (Bos taurus) (UniProt P00766); experiment: Maximum percent inhibition by the compound was determined against Chymotrypsinogen (17 nM)
# Method in brief: (§2)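 Enzyme incubated with excess lactone added from DMSO stock (final 10% DMSO); aliquots over 2 h diluted into substrate: chymotrypsin Suc-AAPF-pNA 315 µM, pH 7.2, 410 nm; t-PA Spectrozyme t-PA 0.2 mM, Tris-imidazole pH 8.4, 405 nm; HNE MeO-Suc-AAPV-pNA 150 µM, pH 7.4, 410 nm; plasmin Ts-GPK-pNA 157.4 µM, pH 7.8, 404 nm; thrombin Ts-GPR-pNA 75 µM, pH 8.0, 408 nm; trypsin Z-VGR-pNA 155 µM, pH 7.2, 404 nm. Activity given relative to a no-lactone control. Some runs used a 10-min substrate-free delay after dilution. ∞ means no recovery over 2 h.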
# [3] = Ratio of initial inhibitor concentration to initial thrombin concentration
# Method in brief: (§3)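 Ratio I0/E0 of lactone to enzyme in the 2-h incubation assay; lactone added from DMSO stock to buffered enzyme (final 10% DMSO).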
# [4] = target: Prothrombin (Homo sapiens) (UniProt P00734); experiment: Time for which maximum percent inhibition persists was determined against thrombin (1.93 nM); assay type: functional; method in brief: as §2
# [5] = target: Prothrombin (Homo sapiens) (UniProt P00734); experiment: Time to reach maximum percent inhibition by the compound was determined against thrombin (1.93 nM); assay type: functional
# Method in brief: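 Thrombin was incubated with excess lactone (DMSO, 10% final). Aliquots over 2 h were diluted into Ts-Gly-Pro-Arg-pNA (75 μM) in 0.05 M phosphate, 0.01 M EDTA, 10 g/L PEG 8000, 10 mg/L aprotinin, pH 8.0, and read at 408 nm against a no-lactone control. Time to maximal inhibition was recorded.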
# [6] = target: T1, Serine protease 1 (Bos taurus); experiment: Time to reach maximum percent inhibition by the compound was determined against trypsin (14.6 nM); assay type: functional; method in brief: as §1
# [7] = target: Chymotrypsinogen A (Bos taurus) (UniProt P00766); experiment: Time for which maximum percent inhibition persists was determined against alpha-chymotrypsin (17 nM); assay type: functional; method in brief: as §2
# [8] = target: Prothrombin (Homo sapiens) (UniProt P00734); experiment: Maximum percent inhibition by the compound was determined against thrombin (1.93 nM); method in brief: as §2
# [9] = target: T1, Serine protease 1 (Bos taurus); experiment: Substrate binding constant against trypsin
# Method in brief: (§4)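 Competitive substrate assay: lactone (DMSO, final 10% v/v) and chromogenic substrate combined in buffer, enzyme added, absorbance followed to steady state. Turnover-corrected semilog plot gives kobs; I0 vs I0/kobs replot (eq 6) with separately determined Km yields Ki and ka. Where no burst was seen, Ki was estimated from Km(app) replots using 15-s initial velocities. Buffers and substrates as in incubation assay.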
# [10] = Ratio of initial inhibitor concentration to initial Plasmin concentration; method in brief: as §3
# [11] = target: Tissue-type plasminogen activator (Homo sapiens) (UniProt P00750); experiment: Time for which maximum percent inhibition persists was determined against Tissue plasminogen activator (19.4 nM); assay type: functional; method in brief: as §2
# Sequence of Tissue-type plasminogen activator (Homo sapiens) (P00750 36-562 limits assumed): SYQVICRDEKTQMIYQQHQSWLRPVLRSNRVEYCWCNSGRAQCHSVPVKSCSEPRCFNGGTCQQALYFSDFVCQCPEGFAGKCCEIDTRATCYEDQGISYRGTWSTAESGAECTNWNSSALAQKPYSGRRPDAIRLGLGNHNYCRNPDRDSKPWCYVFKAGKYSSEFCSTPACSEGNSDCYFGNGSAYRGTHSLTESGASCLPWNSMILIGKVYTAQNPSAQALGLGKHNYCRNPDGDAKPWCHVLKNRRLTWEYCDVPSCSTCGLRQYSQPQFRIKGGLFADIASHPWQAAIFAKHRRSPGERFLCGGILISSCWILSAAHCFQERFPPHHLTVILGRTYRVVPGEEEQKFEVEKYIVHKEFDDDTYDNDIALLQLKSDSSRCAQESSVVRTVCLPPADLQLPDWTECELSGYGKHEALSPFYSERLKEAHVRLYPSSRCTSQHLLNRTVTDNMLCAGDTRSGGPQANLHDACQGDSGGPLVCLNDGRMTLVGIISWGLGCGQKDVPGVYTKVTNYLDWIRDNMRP
# [12] = Ratio of initial inhibitor concentration to initial trypsin concentration; method in brief: as §3
# [13] = target: Tissue-type plasminogen activator (Homo sapiens) (UniProt P00750); experiment: Maximum percent inhibition by the compound was determined against Tissue plasminogen activator (19.4 nM); method in brief: as §2
# [14] = target: Chymotrypsinogen A (Bos taurus) (UniProt P00766); experiment: Time to reach maximum percent inhibition by the compound was determined against alpha-chymotrypsin (17 nM); assay type: functional
# Method in brief: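 α-Chymotrypsin with excess lactone (DMSO, 10% final) was sampled over 2 h into Suc-Ala-Ala-Pro-Phe-pNA (315 μM) in 0.2 M phosphate, pH 7.2. Absorbance at 410 nm gave the remaining activity versus a control without lactone. Minutes to maximal inhibition were taken.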
# [15] = target: T2, Neutrophil elastase (Homo sapiens) (UniProt P08246); experiment: Time for which maximum percent inhibition persists was determined against human neutrophil elastase (HNE); assay type: functional; method in brief: as §2
# T2 sequence (whole entry): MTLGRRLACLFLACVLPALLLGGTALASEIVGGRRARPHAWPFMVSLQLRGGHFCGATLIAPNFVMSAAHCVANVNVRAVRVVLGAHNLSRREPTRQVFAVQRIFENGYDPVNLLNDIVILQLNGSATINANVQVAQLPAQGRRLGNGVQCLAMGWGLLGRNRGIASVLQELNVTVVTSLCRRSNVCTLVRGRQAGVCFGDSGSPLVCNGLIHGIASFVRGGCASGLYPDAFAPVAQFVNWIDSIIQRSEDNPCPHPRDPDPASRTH
# [16] = target: Tissue-type plasminogen activator (Homo sapiens) (UniProt P00750); experiment: Time to reach maximum percent inhibition by the compound was determined against Tissue plasminogen activator (19.4 nM); assay type: functional
# Method in brief: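 Tissue plasminogen activator was exposed to excess lactone (10% final DMSO). Over 2 h, aliquots were diluted into Spectrozyme t-PA (0.2 mM) in Tris-imidazole, I 0.3, pH 8.4. Hydrolysis at 405 nm gave residual activity relative to an enzyme-only control. The time (min) to reach maximal percent inhibition was recorded.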
# [17] = target: T1, Serine protease 1 (Bos taurus); experiment: Acylation rate constant against trypsin; method in brief: as §4
# [18] = Ratio of initial inhibitor concentration to initial Chymotrypsinogen concentration; method in brief: as §3
# [19] = target: T1, Serine protease 1 (Bos taurus); experiment: Maximum percent inhibition by the compound was determined against trypsin (14.6 nM); method in brief: as §2
# [20] = target: Plasminogen (Homo sapiens) (UniProt P00747); experiment: Time for which maximum percent inhibition persists was determined against plasmin; assay type: functional; method in brief: as §2
# Sequence of Plasminogen (Homo sapiens) (P00747 97-580 limits assumed): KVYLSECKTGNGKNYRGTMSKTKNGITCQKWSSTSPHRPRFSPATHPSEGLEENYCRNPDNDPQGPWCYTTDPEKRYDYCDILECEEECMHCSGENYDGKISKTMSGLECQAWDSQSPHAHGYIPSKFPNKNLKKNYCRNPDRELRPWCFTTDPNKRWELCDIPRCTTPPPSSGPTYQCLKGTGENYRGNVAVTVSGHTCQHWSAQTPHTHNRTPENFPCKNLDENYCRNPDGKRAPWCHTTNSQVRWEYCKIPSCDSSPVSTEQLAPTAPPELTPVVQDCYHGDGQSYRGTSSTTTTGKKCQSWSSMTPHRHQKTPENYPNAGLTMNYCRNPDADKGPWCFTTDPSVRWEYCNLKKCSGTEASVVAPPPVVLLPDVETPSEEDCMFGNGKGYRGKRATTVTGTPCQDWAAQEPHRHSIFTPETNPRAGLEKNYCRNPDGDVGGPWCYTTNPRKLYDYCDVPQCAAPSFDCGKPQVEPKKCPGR
# Sequence of Plasminogen (Homo sapiens) (P00747 581-810 limits assumed): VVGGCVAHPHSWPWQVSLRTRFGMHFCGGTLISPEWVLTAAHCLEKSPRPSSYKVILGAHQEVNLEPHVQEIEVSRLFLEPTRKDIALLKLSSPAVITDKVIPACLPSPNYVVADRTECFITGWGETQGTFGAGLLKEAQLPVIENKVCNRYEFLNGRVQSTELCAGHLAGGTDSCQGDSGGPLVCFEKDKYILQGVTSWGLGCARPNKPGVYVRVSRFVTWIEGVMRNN
# [21] = target: Plasminogen (Homo sapiens) (UniProt P00747); experiment: Time to reach maximum percent inhibition by the compound was determined against plasmin(625 nM); assay type: functional
# Method in brief: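 Plasmin plus excess lactone (10% final DMSO) was sampled over 2 h into Ts-Gly-Pro-Lys-pNA (157.4 μM) in 0.05 M phosphate, pH 7.8. The slope at 404 nm, relative to an enzyme-only control, gave residual activity. Minutes needed to reach maximal inhibition were reported.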
# [22] = target: T3, Urokinase-type plasminogen activator (Homo sapiens, UniProt P00749)
# [23] = Ratio of initial inhibitor concentration to initial HNE concentration; method in brief: as §3
# [24] = target: Plasminogen (Homo sapiens) (UniProt P00747); experiment: Maximum percent inhibition by the compound was determined against plasmin(625 nM); method in brief: as §2
# [25] = Ratio of initial inhibitor concentration to initial t-PA concentration; method in brief: as §3
# [26] = target: T2, Neutrophil elastase (Homo sapiens); experiment: Maximum percent inhibition by the compound was determined against human neutrophil elastase (HNE); method in brief: as §2
# [27] = target: T1, Serine protease 1 (Bos taurus); experiment: Second order rate constant against trypsin; method in brief: as §4
# [28] = target: T3, Urokinase-type plasminogen activator; remark: listed apart in the source
# [29] = target: T3, Urokinase-type plasminogen activator; experiment: Time for which maximum percent inhibition persists was determined against Urokinase-type plasminogen activator e (300 nM); * =no enzyme activity was recovered over 2 h; assay type: functional
# [30] = Ratio of initial inhibitor concentration to initial urokinase concentration; method in brief: as §3
# [31] = target: T3, Urokinase-type plasminogen activator; remark: listed apart in the source
# [32] = target: T2, Neutrophil elastase (Homo sapiens); experiment: Time to reach maximum percent inhibition by the compound was determined against human neutrophil elastase (HNE); assay type: functional
# Method in brief: (§5)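 HNE was incubated with excess lactone in 10% final DMSO. Aliquots drawn during 2 h went into MeO-Suc-Ala-Ala-Pro-Val-pNA (150 μM) in 0.1 M phosphate, 0.5 M NaCl, pH 7.4, read at 410 nm. Activity was set relative to a lactone-free control, and the time (min) to peak inhibition was noted.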
# [33] = target: Plasminogen (Homo sapiens) (UniProt P00747); experiment: Substrate binding constant against plasmin; method in brief: as §4
# Serine protease 1 = target: T4, Serine protease 1 (Bos taurus, UniProt P00760); experiment: Decylation rate constant against trypsin
# T4 sequence (P00760 whole entry): T1 sequence (whole entry)
# Method in brief: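 Trypsin incubated 30–45 min with excess lactone (same I0/E0 as incubation assay). Free inhibitor removed by two 1-h centrifugations at 0 °C. Activity recovery followed at room temperature against an inhibitor-free control carried through the same treatment; kd is the slope of ln remaining activity vs time. Substrate Z-Val-Gly-Arg-pNA 155 µM, 0.2 M phosphate pH 7.2, 404 nm.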
# [34] = target: Plasminogen (Homo sapiens) (UniProt P00747); experiment: Second order rate constant against plasmin; method in brief: as §4
# [35] = target: Plasminogen (Homo sapiens) (UniProt P00747); experiment: Acylation rate constant against plasmin; method in brief: as §4
# [36] = target: T2, Neutrophil elastase (Homo sapiens); experiment: Time to reach maximum percent inhibition by the compound was determined against human neutrophil elastase HNE(66 nM); assay type: functional; method in brief: as §5
# [37] = target: T3, Urokinase-type plasminogen activator; experiment: Decylation rate constant against Urokinase-type plasminogen activator
# [38] = target: T2, Neutrophil elastase (Homo sapiens); experiment: Maximum percent inhibition by the compound was determined against human neutrophil elastase HNE(66 nM); method in brief: as §2
# [39] = target: Plasminogen (Homo sapiens) (UniProt P00747); experiment: Time for which maximum percent inhibition persists was determined against plasmin(625 nM); * =no enzyme activity was recovered over 2 h; assay type: functional; method in brief: as §2
inhibition [2],Ratio [3],TIME [5],TIME [6],TIME [7],inhibition [8],Ks [9],Ratio [10],TIME [11],Ratio [12],inhibition [13],TIME [14],TIME [16],Ka [17],Ratio [18],TIME [21],Ks [22],Ratio [23],inhibition [24],Ratio [25],Compound,other results
58%,518 Io/Eo,0 h,0 h,0 h,7%,0.23 µM,16 Io/Eo,0 h,86 Io/Eo,29%,0.75 h,0 h,14 min⁻¹,118 Io/Eo,0 h,0.33 µM,36 Io/Eo,99%,100 Io/Eo,C=C1CCC(c2ccc(NC(=N)N)cc2)C(=O)O1 (centres undefined),TIME [1]: 0.75 h; TIME [4]: 0 h; TIME [15]: 0 h; inhibition [19]: 97%; TIME [20]: 0 h; inhibition [26]: 22%; Rate [27]: 62 ka/Ks; Ka [28]: 391 min⁻¹; TIME [29]: No enzyme activity; Ratio [30]: 50 Io/Eo; Rate [31]: 1180 ka/Ks; TIME [32]: 0.25 h
34%,518 Io/Eo,0.25 h,0.333 h,0.75 h,40%,9.4 µM,16 Io/Eo,0.5 h,86 Io/Eo,24%,0 h,0.25 h,91 min⁻¹,118 Io/Eo,0 h,0.12 µM,36 Io/Eo,79%,100 Io/Eo,C=C1CC(c2ccc(NC(=N)N)cc2)CC(=O)O1 (centres undefined),Ks [33]: 63.7 µM; Kd (Serine protease 1): 3.3e-05 s⁻¹; Rate [34]: 1.5 ka/Ks; Ka [35]: 97 min⁻¹; TIME [36]: 0.5 h; Rate [27]: 10 ka/Ks; Ka [28]: 0.24 min⁻¹; Ratio [30]: 50 Io/Eo; Kd [37]: 0.00015 s⁻¹; Rate [31]: 2 ka/Ks; inhibition [38]: 27%; TIME [39]: No enzyme activity
